Assay type in all cases: cell-based
In one experiment the target is T1, Kir2.1 (Homo sapiens, UniProt P63252).
T1 sequence (P63252 1-427): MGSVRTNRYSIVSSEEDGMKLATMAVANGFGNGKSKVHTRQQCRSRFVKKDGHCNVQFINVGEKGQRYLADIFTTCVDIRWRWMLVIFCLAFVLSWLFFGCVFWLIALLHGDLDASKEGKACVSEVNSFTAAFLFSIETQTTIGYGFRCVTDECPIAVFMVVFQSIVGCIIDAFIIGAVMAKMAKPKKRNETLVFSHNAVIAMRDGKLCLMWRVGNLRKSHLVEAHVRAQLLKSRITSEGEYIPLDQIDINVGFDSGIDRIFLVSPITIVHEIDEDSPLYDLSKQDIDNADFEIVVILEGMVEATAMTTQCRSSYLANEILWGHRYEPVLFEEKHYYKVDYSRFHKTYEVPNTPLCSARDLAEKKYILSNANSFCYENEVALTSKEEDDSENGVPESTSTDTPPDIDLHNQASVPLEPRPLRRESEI
The experiment in a line: Tl+ flux selectivity assay, Kir2.1. Conditions: for Kir Channel Selectivity (Fold) 2.1: Thallium flux, Kir7.1 over Kir2.1. The essentials: (§1)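 Tetracycline-inducible stable T-REx-HEK-293 lines, induced overnight with 1 µg/ml tetracycline in DMEM/10% dialyzed FBS. Cells loaded 1 hr with 1.2 µM Thallos-AM in HBSS/20 mM HEPES pH 7.3 with 0.01% Pluronic F-127. Baseline fluorescence (ex 470, em 540 nm) read at 1 Hz before adding stimulus buffer with 1.8 mM Tl₂SO₄. Traces normalized to first point and vehicle-subtracted; slope taken 5–20 s post-Tl⁺; IC50 by nonlinear regression of CRCs.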

The next experiment deals with T2, Kir2.2 (Homo sapiens, UniProt Q14500).
T2 sequence (Q14500 1-433): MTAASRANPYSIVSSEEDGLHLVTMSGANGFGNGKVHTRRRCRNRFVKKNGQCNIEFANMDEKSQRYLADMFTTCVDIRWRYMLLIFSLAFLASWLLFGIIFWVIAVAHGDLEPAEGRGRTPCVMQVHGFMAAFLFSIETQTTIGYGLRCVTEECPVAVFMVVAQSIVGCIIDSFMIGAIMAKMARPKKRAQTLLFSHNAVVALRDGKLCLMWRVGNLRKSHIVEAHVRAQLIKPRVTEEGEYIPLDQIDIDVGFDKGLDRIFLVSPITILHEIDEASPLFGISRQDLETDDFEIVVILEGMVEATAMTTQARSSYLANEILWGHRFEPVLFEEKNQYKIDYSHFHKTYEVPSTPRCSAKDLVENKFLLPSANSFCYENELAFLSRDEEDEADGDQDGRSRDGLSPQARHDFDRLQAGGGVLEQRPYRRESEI
The experiment in a line: Tl+ flux selectivity assay, Kir2.2. Particulars: for Kir Channel Selectivity (Fold) 2.2: Thallium flux, Kir7.1 over Kir2.2.

The next experiment deals with T3, Kir7.1-M125R (Homo sapiens, UniProt O60928, M125R).
T3 sequence (O60928 1-360 M125R): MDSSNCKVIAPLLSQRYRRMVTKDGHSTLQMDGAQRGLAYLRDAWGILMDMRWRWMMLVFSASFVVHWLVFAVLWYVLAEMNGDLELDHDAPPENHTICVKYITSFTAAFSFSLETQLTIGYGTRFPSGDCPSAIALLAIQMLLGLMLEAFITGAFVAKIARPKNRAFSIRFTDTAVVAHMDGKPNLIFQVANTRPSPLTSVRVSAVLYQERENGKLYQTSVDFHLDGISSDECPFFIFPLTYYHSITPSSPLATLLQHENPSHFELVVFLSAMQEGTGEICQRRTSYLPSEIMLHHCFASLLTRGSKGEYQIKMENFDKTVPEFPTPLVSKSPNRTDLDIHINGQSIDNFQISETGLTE
Briefly: Tl+ flux assay in T-REx-HEK293 cells expressing Kir7.1-M125R. The essentials: as §1

In a further experiment the target is T4, Kir7.1 (Homo sapiens, UniProt O60928, M125R).
T4 sequence (O60928 1-360 M125R): T3 sequence (O60928 1-360 M125R)
Briefly: Whole-cell patch clamp electrophysiology, Kir7.1. In a few lines: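 Human Kir7.1 (WT or mutant) was transiently co-transfected with EGFP into HEK-293T cells, which were replated next day on poly-L-lysine coverslips. Whole-cell clamp used bath 5 mM KCl, pH 7.4, and pipette 135 mM KCl, pH 7.3. Cells were held at −75 mV, stepped 500 ms to −120 mV, then ramped to 120 mV, every 5 s. Increasing test-compound doses were superfused, then BaCl₂ block; current read at −120 mV; variable-slope Hill fit, mean of n = 5.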

Another experiment has as its target T5, Kir4.1 (Homo sapiens, UniProt P78508).
T5 sequence (P78508 1-379): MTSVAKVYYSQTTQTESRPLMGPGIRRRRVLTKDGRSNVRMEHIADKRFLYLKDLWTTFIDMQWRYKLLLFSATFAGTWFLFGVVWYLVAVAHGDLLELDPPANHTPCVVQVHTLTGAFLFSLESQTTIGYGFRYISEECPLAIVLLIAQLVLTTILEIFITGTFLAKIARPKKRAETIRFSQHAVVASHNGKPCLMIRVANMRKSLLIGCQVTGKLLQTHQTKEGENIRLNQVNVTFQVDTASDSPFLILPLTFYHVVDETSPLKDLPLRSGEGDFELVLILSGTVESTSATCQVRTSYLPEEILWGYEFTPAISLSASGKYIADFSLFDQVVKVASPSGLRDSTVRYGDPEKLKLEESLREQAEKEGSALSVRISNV
The experiment in a line: Tl+ flux selectivity assay, Kir4.1. Conditions: for Kir Channel Selectivity (Fold) 4.1: Thallium flux, Kir7.1 over Kir4.1. In a few lines: as §1

The target in a further experiment is Kir6.2/SUR1 (Homo sapiens, UniProt Q14654). Briefly: Tl+ flux selectivity assay, Kir6.2/SUR1. Conditions: for Kir Channel Selectivity (Fold) 6.2: Thallium flux, Kir7.1 over Kir6.2/SUR1. In a few lines:
as §1

For a further experiment, the system named is Kir1.1. The experiment in a line: Tl+ flux selectivity assay, Kir1.1. Conditions: Thallium flux, Kir7.1 over Kir1.1. In a few lines:
as §1

This is an account of results in PMC5131535 (ACS chemical neuroscience, 2016).

Several values for one entry are separate records, joined by “and”; a condition that tells them apart may be missing. Identical values can stand only once. Like-named read-outs stand apart in the source and are kept apart here. A value given as a limit tells only on which side of the number the result lay.

Chain of Kir6.2/SUR1 (Q14654 whole entry): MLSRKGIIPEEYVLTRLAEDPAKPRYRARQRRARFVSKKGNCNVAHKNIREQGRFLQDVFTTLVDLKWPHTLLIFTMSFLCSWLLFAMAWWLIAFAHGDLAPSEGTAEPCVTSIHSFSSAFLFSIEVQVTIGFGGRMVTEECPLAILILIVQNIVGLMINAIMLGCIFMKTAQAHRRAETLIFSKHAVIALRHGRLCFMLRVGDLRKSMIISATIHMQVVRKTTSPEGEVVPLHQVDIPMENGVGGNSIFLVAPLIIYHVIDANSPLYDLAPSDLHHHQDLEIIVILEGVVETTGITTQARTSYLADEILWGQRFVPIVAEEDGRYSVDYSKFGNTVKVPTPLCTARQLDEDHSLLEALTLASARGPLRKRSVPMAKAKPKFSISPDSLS
Chain of Kir6.2/SUR1 (Q09428 whole entry partner): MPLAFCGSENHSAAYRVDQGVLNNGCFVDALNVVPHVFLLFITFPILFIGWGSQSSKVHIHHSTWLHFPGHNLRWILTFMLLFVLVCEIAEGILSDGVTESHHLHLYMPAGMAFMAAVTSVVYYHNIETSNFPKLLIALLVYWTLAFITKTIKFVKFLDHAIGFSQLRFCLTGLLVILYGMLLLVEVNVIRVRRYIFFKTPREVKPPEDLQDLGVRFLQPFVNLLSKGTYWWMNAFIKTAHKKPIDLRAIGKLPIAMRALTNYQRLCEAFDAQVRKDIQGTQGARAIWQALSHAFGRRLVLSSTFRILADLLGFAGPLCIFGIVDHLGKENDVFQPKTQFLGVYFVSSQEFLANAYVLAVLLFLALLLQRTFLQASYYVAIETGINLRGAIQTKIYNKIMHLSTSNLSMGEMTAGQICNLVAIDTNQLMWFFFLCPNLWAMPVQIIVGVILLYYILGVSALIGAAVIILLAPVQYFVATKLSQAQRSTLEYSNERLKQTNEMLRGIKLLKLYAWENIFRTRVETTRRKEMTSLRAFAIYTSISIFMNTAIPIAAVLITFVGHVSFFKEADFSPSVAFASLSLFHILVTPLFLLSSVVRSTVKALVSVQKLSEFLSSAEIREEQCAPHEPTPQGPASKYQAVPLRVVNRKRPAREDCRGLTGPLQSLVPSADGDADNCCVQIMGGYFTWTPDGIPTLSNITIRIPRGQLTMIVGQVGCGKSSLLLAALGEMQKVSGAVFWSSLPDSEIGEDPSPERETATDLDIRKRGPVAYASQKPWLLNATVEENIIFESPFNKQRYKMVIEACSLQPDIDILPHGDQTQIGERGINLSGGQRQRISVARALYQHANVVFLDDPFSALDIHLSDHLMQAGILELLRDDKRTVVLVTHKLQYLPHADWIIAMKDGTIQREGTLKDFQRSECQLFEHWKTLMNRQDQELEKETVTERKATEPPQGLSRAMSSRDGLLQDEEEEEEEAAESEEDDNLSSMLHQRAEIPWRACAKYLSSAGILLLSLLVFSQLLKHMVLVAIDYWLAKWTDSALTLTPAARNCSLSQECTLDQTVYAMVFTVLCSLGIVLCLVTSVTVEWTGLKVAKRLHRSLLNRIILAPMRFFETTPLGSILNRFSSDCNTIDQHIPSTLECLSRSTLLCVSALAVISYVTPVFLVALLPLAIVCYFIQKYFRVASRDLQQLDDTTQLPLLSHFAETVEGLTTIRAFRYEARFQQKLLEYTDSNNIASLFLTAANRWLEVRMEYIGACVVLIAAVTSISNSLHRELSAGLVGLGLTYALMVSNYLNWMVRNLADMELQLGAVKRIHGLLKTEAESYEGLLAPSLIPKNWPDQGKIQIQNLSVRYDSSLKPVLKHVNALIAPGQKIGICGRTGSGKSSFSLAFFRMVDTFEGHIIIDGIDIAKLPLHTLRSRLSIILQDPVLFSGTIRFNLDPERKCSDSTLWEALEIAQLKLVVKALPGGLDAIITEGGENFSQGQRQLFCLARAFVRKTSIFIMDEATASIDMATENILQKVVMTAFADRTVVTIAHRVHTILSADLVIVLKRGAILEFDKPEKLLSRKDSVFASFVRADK

As for `Oc1c(CN2CCC(Cc3ccccc3)CC2)cc(Cl)c2cccnc12` [VU714], the “Kir2.1 IC50 (Tl+ flux)” value at Kir2.1 is on record as “insensitive”. The “Kir Channel Selectivity (Fold) 2.1” value at Kir2.1 is listed as more than 5 Fold. For the same compound, the IC50 on Kir2.1 (read-out: Kir2.1 IC50 (Tl+ flux)) was more than 30 µM; on Kir2.2 (read-out: Kir2.2 IC50 (Tl+ flux)), more than 30 µM; at Kir7.1-M125R (read-out: Kir7.1 IC50 (Thallium flux), hKir7.1 (M125R) Tl+ flux, average n = 3), 5.6 µM; on Kir7.1 (read-out: Kir7.1 IC50 (Patch clamp), -120 mV) it was 1.5 µM; at Kir4.1 (read-out: Kir4.1 IC50 (Tl+ flux)) it was 13 µM; at Kir6.2/SUR1 (read-out: Kir6.2/SUR1 IC50 (Tl+ flux)), 30 µM. The “Kir Channel Selectivity (Fold) 2.2” value at Kir2.2 was more than 5 Fold. The “Kir Channel Selectivity (Fold) 4.1” value on Kir4.1 amounted to 2 Fold. Moreover, the “Kir Channel Selectivity (Fold) 6.2” value at Kir6.2/SUR1 was 5 Fold. Moreover, in the experiment on Kir1.1, the “Kir Channel Selectivity (Fold) 1.1” value is 3 Fold.
Take `CC(C)OC(=O)NC1CCN(Cc2cc(Cl)c3cccnc3c2O)CC1` [Compound 19, iso-Propyl (1-((5-chloro-8-hydroxyquinolin-7-yl)methyl)piperidin-4-yl)carbamate]: the “Kir Channel Selectivity (Fold) 2.1” value is listed as “at least 23 Fold” at Kir2.1 and more than 23 Fold at Kir2.1 (listed as 19 (ML418)). Also, the results for the “Kir Channel Selectivity (Fold) 2.2” value on Kir2.2 and on Kir2.2 (listed as 19 (ML418)) were “at least 23 Fold” and more than 23 Fold, respectively. The IC50 on Kir7.1-M125R is 1.3 µM; at Kir7.1 (Kir7.1 IC50 (Patch clamp), -120 mV) it was 0.3 µM and 0.31 µM. For the same compound, the results for the “Kir Channel Selectivity (Fold) 4.1” value at Kir4.1 and at Kir4.1 (listed as 19 (ML418)) were “at least 23 Fold” and more than 23 Fold, respectively. Moreover, the “Kir Channel Selectivity (Fold) 6.2” value at Kir6.2/SUR1 (listed as 19 (ML418)) is on record as 1 Fold; at Kir6.2/SUR1 (listed as ML418), “equally potent”. Moreover, the results for the “Kir Channel Selectivity (Fold) 1.1” value in the experiment with Kir1.1 and in the experiment with Kir1.1 (listed as 19 (ML418)) were “at least 23 Fold” and more than 23 Fold, respectively.
